Results published in ChEMBL document CHEMBL1140445, “Design, synthesis, and preliminary pharmacological evaluation of a set of small molecules that directly activate gi proteins” (J Med Chem, 2005).

What was measured:
Format in all cases: functional
[1] = target: T1, Guanine nucleotide-binding protein G(i) subunit alpha-1 (Homo sapiens, UniProt P63096); experiment: Percent stimulation of [35S]GTP-gamma-S, binding to G alpha i1 at 5E-5 M of basal for 30 minutes
Outline: (§1)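 Recombinant His-tagged Gαi subunit (3 pmol, native or in lipid vesicles) was incubated with compound at 5×10^-5 M and 0.1 μM [35S]GTPγS, 30 min at 30 °C, in 50 mM Hepes-NaOH, 1 mM EDTA, 1 mM DTT, 100 μM MgSO4. Filter-bound GTPγS after ice-cold stop and cellulose-nitrate filtration is expressed as percent of basal.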

[2] = target: T2, Guanine nucleotide-binding protein G(i) subunit alpha-3 (Homo sapiens, UniProt P08754); experiment: Concentration required to stimulate binding of [35S]GTP-gamma-S, with G alpha i3
Outline: (§2)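 His-tagged recombinant Gαi subunits were expressed in E. coli BL21/DE3 and purified by IMAC. 3 pmol of subunit, native or in lipid vesicles, was incubated 30 min at 30 °C with 0.1 μM [35S]GTPγS in 50 mM Hepes-NaOH, 1 mM EDTA, 1 mM DTT and 100 μM MgSO4. The reaction was stopped with ice-cold buffer and filtered on cellulose nitrate. EC50 came from 1×10^-7 to 1×10^-4 M (eight concentrations).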

[3] = target: T3, Guanine nucleotide-binding protein G(o) subunit alpha (Homo sapiens, UniProt P09471); experiment: Percent stimulation of [35S]GTP-gamma-S, binding to G alpha o1 at 5E-5 M of basal for 30 minutes
Outline: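 With Gαo (3 pmol recombinant His-tagged subunit, native or vesicle-reconstituted), binding of 0.1 μM [35S]GTPγS was measured during 30 min at 20 °C with compound at 5×10^-5 M, in Hepes-NaOH buffer with EDTA, DTT and 100 μM MgSO4. Samples were filtered on cellulose nitrate, and the value is percent of basal binding.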
Target sequence in this assay (P09471 2-354 limits assumed): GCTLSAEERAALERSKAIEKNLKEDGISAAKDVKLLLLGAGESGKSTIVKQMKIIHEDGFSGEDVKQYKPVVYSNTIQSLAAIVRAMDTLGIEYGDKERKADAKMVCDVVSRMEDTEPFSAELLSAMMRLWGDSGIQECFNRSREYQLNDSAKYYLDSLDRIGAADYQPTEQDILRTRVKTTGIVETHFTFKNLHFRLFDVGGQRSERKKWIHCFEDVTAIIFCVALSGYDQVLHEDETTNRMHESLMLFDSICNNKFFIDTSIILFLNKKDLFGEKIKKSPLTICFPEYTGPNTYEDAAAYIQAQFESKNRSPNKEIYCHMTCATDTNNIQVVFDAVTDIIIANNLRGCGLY

[4] = target: T1, Guanine nucleotide-binding protein G(i) subunit alpha-1; experiment: Concentration required to stimulate binding of [35S]GTP-gamma-S, with G alpha i1; outline: as §2
[5] = target: T2, Guanine nucleotide-binding protein G(i) subunit alpha-3; experiment: Percent stimulation of [35S]GTP-gamma-S, binding to G alpha i3 at 5E-5 M of basal for 30 minutes; outline: as §1
[6] = target: T3, Guanine nucleotide-binding protein G(o) subunit alpha; experiment: Concentration required to stimulate binding of [35S]GTP-gamma-S, with G alpha o1
Outline: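 Gαo: His-tagged recombinant subunit from E. coli BL21/DE3, IMAC-purified. 3 pmol, native or vesicle-reconstituted, incubated 30 min at 20 °C with 0.1 μM [35S]GTPγS in Hepes-NaOH/EDTA/DTT/100 μM MgSO4 mix. The reaction was stopped with ice-cold Tris/MgCl2/NaCl buffer, filtered on cellulose nitrate and washed. EC50 was derived from eight concentrations spanning 1×10^-7 to 1×10^-4 M.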
Target sequence in this assay (P09471 whole entry): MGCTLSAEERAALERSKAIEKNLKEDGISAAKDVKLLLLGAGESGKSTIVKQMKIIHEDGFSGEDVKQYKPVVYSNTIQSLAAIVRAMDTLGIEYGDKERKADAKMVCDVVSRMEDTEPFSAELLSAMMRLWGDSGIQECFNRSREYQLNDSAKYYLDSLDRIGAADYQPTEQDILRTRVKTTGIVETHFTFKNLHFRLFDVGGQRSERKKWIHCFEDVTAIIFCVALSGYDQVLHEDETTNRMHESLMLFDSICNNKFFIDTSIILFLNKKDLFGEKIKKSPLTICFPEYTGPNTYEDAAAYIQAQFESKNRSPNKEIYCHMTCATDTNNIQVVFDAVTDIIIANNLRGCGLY

[7] = target: T2, Guanine nucleotide-binding protein G(i) subunit alpha-3; experiment: Percent stimulation of [35S]GTP-gamma-S, binding to G alpha i3 at 3E-5 M of basal for 30 minutes

T2 sequence (P08754 whole entry): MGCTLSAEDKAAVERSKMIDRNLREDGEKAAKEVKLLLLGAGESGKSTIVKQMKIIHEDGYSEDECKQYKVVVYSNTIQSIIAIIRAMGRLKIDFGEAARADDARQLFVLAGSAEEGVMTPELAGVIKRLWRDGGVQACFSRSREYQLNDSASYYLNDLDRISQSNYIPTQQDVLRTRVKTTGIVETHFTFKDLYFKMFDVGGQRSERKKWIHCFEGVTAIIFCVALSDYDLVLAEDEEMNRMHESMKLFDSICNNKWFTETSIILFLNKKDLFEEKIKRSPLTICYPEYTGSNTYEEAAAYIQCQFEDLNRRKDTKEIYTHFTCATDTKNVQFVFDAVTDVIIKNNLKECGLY
T1 sequence (P63096 whole entry): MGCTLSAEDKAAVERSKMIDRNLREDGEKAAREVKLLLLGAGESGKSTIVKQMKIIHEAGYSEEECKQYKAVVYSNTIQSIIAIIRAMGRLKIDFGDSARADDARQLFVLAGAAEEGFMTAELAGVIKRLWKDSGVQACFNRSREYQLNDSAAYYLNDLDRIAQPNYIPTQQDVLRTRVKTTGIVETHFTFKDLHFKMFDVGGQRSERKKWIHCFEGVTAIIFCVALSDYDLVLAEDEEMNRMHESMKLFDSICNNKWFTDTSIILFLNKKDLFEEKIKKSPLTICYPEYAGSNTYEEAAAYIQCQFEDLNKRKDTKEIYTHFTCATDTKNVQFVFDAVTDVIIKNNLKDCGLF

Structure (SMILES)	Stimulation [1]	EC50 [2]	Stimulation [3]	EC50 [4]	Stimulation [5]	EC50 [6]	Stimulation [7]
CCCCCCCCCCCCCCCN1CCC(NC2CCNCC2)CC1	1540%	14.4 µM	3040%	32.4 µM	2280%	13.5 µM	
CCCCCCCCCCCCC(=O)N1CCC(C2CCN(C)CC2)CC1	84%		126%		75%		
CCCCCCCCCCCCCCC(=O)N1CCC(CCC2CCN(C)CC2)CC1	577%	6.1 µM	742%	20.1 µM	815%	12.5 µM	
CCCCCCCCCCCCCCC[N+]1(C)CCC(C2CCNCC2)CC1 (stereo not given)	1580%	16 µM	2090%	14.7 µM	1630%	10.1 µM	
CCCCCCCCCCCCCNC1CCNCC1	1480%	18.8 µM	2350%	36.4 µM	2000%	25.5 µM	
CCCCCCCCCCCCCCCNC1CCNCC1	3370%	11.2 µM	3830%	11.8 µM	3440%	13.3 µM	
CCCCCCCCCCCCCN1CCC(C2CCNCC2)CC1	755%	21.2 µM	913%	21.1 µM	406%	27.1 µM	
CCCCCCCCCCCCCCCN1CCN(N)CC1	2330%	6.5 µM	2870%	6.5 µM	2820%	3.7 µM	
CCCCCCCCCCCCCCCN1CCC(N)CC1	3350%	27.6 µM	6890%	22.1 µM	3780%	23 µM	
CCCCCCCCCCCCCCCCCN1CCC(C2CCNCC2)CC1	5690%	41.5 µM	3480%	35.7 µM	5660%	13.4 µM	
CCCCCCCCCCCCCCCN1CCC(CCC2CCN(C)CC2)CC1	86%		132%		102%		
CCCCCCCCCCCCCCCNC(=O)C1CCN(CCN)CC1	2630%	19 µM	3350%	18.4 µM	2720%	16.9 µM	
CCCCCCCCCCCCCCC(=O)NC1CCNCC1	1270%	34.3 µM	1370%	50.2 µM	1290%	22.7 µM	
CCCCCCCCCCCCCCCN1CCC(C2CCNCC2)CC1	1510%	18.7 µM	1810%	19.1 µM	1640%	6.2 µM	
CCCCCCCCCCCCCCCCCN1CCC(C2CCN(C)CC2)CC1	81%		99%		97%		
CCCCCCCCCCCCCCCNCC1CCNCC1	2460%	11.4 µM	4160%	10.6 µM	1930%	12.4 µM	
CCCCCCCCCCCCNC(=O)C(N)CCCCN (stereo not given)	900%	43.9 µM	2510%	47.9 µM	1030%	28.8 µM	

Structure (SMILES)	Stimulation [1]	EC50 [2]	Stimulation [3]	EC50 [4]	Stimulation [5]	EC50 [6]	Stimulation [7]
CCCCCCCCCCCCCCC(=O)N1CCC(CCC2CCNCC2)CC1	845%	6.3 µM	724%	6.6 µM	1090%	6.1 µM	
CCCCCCCCCCCCCCC(=O)N1CCC(C2CCN(C)CC2)CC1	392%	17.9 µM	531%	6 µM	265%	34.9 µM	
CCCCCCCCCCCCC(=O)N1CCC(C2CCNCC2)CC1	950%	12.1 µM	1500%	17.6 µM	1180%	18.1 µM	
CCCCCCCCCCCCCCC(=O)N1CCC(C2CCNCC2)CC1	1540%	9.3 µM	2390%	8.6 µM	1560%	5.6 µM	
CCCCCCCCCCCCCCC(=O)NN1CCNCC1	2320%	24.9 µM	4640%	38.5 µM	3690%	23.4 µM	
CCCCCCCCCCCCCCCNC(=O)C1CCNCC1	973%	5.9 µM	2270%	6.4 µM	986%	8.2 µM	
CCCCCCCCCCCCCN1CCC(C2CCN(C)CC2)CC1	704%	18.9 µM	420%	18.7 µM	435%	19.3 µM	
CCCCCCCCCCCCCCCNCC1CCN(CCN)CC1	825%	23 µM	942%	17.8 µM	815%	24.3 µM	
CCCCCCCCCCCCCCCN1CCC(C2CCN(C)CC2)CC1	97%		93%		80%		
CCCCCCCCCCCCCCCCC(=O)N1CCC(C2CCN(C)CC2)CC1	232%	23.3 µM	472%	23 µM	181%	21.4 µM	
CCCCCCCCCCCCCCCNN1CCNCC1	5060%	19 µM	5580%	15.9 µM		6.1 µM	5720%
CCCCCCCCCCCCCCC(=O)N1CCC(N)CC1	1050%	25.1 µM	1280%	25.5 µM	1070%	25.8 µM	
COc1ccccc1CN1CCC(C2CCNCC2)CC1	60%	38.8 µM	129%		391%		
CCCCCCCCCCCCCCCCC(=O)N1CCC(C2CCNCC2)CC1	612%	24.4 µM	920%	25.4 µM	424%	22.6 µM	
CCCCCCCCCCCCCCCNC(=O)C1CCN(CCNC=O)CC1	3290%	9.3 µM	3600%	8.6 µM	3240%	5.5 µM	
CCCCCCCCCCCCCCC(=O)N1CCN(N)CC1	173%	24.6 µM	194%	28.6 µM	211%	374 µM	
CCCCCCCCCCCCCCCN1CCC(CCC2CCNCC2)CC1	2460%	8050 µM	5010%	451 µM	2400%	10.5 µM	
